Laboratory results: ChEMBL document CHEMBL4689842, “EUbOPEN Chemogenomics Library wave 1” (2021)

Test system: Fibroblast
Assay: Multiplex assay against human fibroblast
Type: toxicity, cell-based
Outline: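 Hoechst33342, BioTracker Green Microtubule Cytoskeleton Dye, MitoTracker Red and Annexin V Alexa Fluor 680 were added to live cells at seeding, and imaging on a CQ1 microscope at 37°C and 5% CO2 followed compound addition. Gating by CellPathfinder machine learning separated cells into Hoechst high-intensity objects or normal cells, then normal cells into healthy, pyknosed or fragmented nuclei, then pyknosed cells into mitotic or apoptotic. Per cents of healthy-nucleus cells are reported for the tubulin, mitochondrial-mass and membrane-permeability phenotypes.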

[1] = 12 h, 1 µM, compound concentration 1 uM, replicate 1
[2] = 12 h, 1 µM, compound concentration 1 uM, replicate 2
[3] = 12 h, 10 µM, compound concentration 10 uM, replicate 1
[4] = 12 h, 10 µM, compound concentration 10 uM, replicate 2
[5] = 24 h, 1 µM, compound concentration 1 uM, replicate 1
[6] = 24 h, 1 µM, compound concentration 1 uM, replicate 2
[7] = 24 h, 10 µM, compound concentration 10 uM, replicate 1
[8] = 24 h, 10 µM, compound concentration 10 uM, replicate 2
[9] = 48 h, 1 µM, compound concentration 1 uM, replicate 1
[10] = 48 h, 1 µM, compound concentration 1 uM, replicate 2
[11] = 48 h, 10 µM, compound concentration 10 uM, replicate 1
[12] = 48 h, 10 µM, compound concentration 10 uM, replicate 2

CC(C)NC(=O)N1CC[C@H](NC2=Nc3cc(F)ccc3N(CC(F)F)c3ccc(Cl)cc32)C1
Population Apoptotic (%) [1]: 68%
Population Fragmented Nuclei (%) [1]: 27%
Population Healthy Nuclei (%) [1]: 30%
Population Hoechst High Intensity Objects (%) [1]: 12%
Population Membrane Permeable-Phenotype (%) [1]: 4%
Population Mitochondria Different-Phenotype (%) [1]: 4%
Population Mitotic Cells (%) [1]: 31%
Population Normal (%) [1]: 87%
Population Pyknosed Nuclei (%) [1]: 42%
Population Tubulin-Different-Phenotype (%) [1]: 14%
Total Cell Count [1]: 79
Population Apoptotic (%) [2]: 33%
Population Fragmented Nuclei (%) [2]: 5%
Population Healthy Nuclei (%) [2]: 89%
Population Hoechst High Intensity Objects (%) [2]: 9%
Population Mitochondria Different-Phenotype (%) [2]: 18%
Population Mitotic Cells (%) [2]: 66%
Population Normal (%) [2]: 90%
Population Pyknosed Nuclei (%) [2]: 5%
Total Cell Count [2]: 293
Population Apoptotic (%) [3]: 70%
Population Fragmented Nuclei (%) [3]: 29%
Population Healthy Nuclei (%) [3]: 40%
Population Hoechst High Intensity Objects (%) [3]: 13%
Population Membrane Permeable-Phenotype (%) [3]: 8%
Population Mitochondria Different-Phenotype (%) [3]: 21%
Population Mitotic Cells (%) [3]: 29%
Population Normal (%) [3]: 86%
Population Pyknosed Nuclei (%) [3]: 29%
Population Tubulin-Different-Phenotype (%) [3]: 89%
Total Cell Count [3]: 160
Population Apoptotic (%) [4]: 0%
Population Fragmented Nuclei (%) [4]: 6%
Population Healthy Nuclei (%) [4]: 81%
Population Membrane Permeable-Phenotype (%) [4]: 13%
Population Mitochondria Different-Phenotype (%) [4]: 63%
Population Mitotic Cells (%) [4]: 100%
Population Pyknosed Nuclei (%) [4]: 11%
Population Tubulin-Different-Phenotype (%) [4]: 58%
Total Cell Count [4]: 62
Population Apoptotic (%) [5]: 62%
Population Fragmented Nuclei (%) [5]: 21%
Population Healthy Nuclei (%) [5]: 40%
Population Hoechst High Intensity Objects (%) [5]: 9%
Population Membrane Permeable-Phenotype (%) [5]: 25%
Population Mitochondria Different-Phenotype (%) [5]: 6%
Population Mitotic Cells (%) [5]: 37%
Population Normal (%) [5]: 90%
Population Pyknosed Nuclei (%) [5]: 38%
Population Tubulin-Different-Phenotype (%) [5]: 22%
Total Cell Count [5]: 84
Population Apoptotic (%) [6]: 50%
Population Fragmented Nuclei (%) [6]: 5%
Population Healthy Nuclei (%) [6]: 88%
Population Hoechst High Intensity Objects (%) [6]: 6%
Population Membrane Permeable-Phenotype (%) [6]: 6%
Population Mitochondria Different-Phenotype (%) [6]: 19%
Population Mitotic Cells (%) [6]: 50%
Population Normal (%) [6]: 93%
Population Pyknosed Nuclei (%) [6]: 5%
Population Tubulin-Different-Phenotype (%) [6]: 9%
Total Cell Count [6]: 281
Population Apoptotic (%) [7]: 64%
Population Fragmented Nuclei (%) [7]: 32%
Population Healthy Nuclei (%) [7]: 45%
Population Hoechst High Intensity Objects (%) [7]: 13%
Population Membrane Permeable-Phenotype (%) [7]: 10%
Population Mitochondria Different-Phenotype (%) [7]: 46%
Population Mitotic Cells (%) [7]: 35%
Population Normal (%) [7]: 86%
Population Pyknosed Nuclei (%) [7]: 21%
Population Tubulin-Different-Phenotype (%) [7]: 92%
Total Cell Count [7]: 163
Population Apoptotic (%) [8]: 83%
Population Fragmented Nuclei (%) [8]: 13%
Population Healthy Nuclei (%) [8]: 73%
Population Hoechst High Intensity Objects (%) [8]: 10%
Population Membrane Permeable-Phenotype (%) [8]: 6%
Population Mitochondria Different-Phenotype (%) [8]: 57%
Population Mitotic Cells (%) [8]: 16%
Population Normal (%) [8]: 90%
Population Pyknosed Nuclei (%) [8]: 13%
Population Tubulin-Different-Phenotype (%) [8]: 51%
Total Cell Count [8]: 75
Population Apoptotic (%) [9]: 52%
Population Fragmented Nuclei (%) [9]: 17%
Population Healthy Nuclei (%) [9]: 58%
Population Hoechst High Intensity Objects (%) [9]: 12%
Population Membrane Permeable-Phenotype (%) [9]: 23%
Population Mitochondria Different-Phenotype (%) [9]: 2%
Population Mitotic Cells (%) [9]: 47%
Population Normal (%) [9]: 87%
Population Pyknosed Nuclei (%) [9]: 23%
Population Tubulin-Different-Phenotype (%) [9]: 20%
Total Cell Count [9]: 83
Population Apoptotic (%) [10]: 33%
Population Fragmented Nuclei (%) [10]: 37%
Population Healthy Nuclei (%) [10]: 59%
Population Hoechst High Intensity Objects (%) [10]: 25%
Population Mitochondria Different-Phenotype (%) [10]: 3%
Population Mitotic Cells (%) [10]: 66%
Population Normal (%) [10]: 74%
Population Pyknosed Nuclei (%) [10]: 3%
Population Tubulin-Different-Phenotype (%) [10]: 33%
Total Cell Count [10]: 126
Population Apoptotic (%) [11]: 62%
Population Fragmented Nuclei (%) [11]: 41%
Population Healthy Nuclei (%) [11]: 48%
Population Hoechst High Intensity Objects (%) [11]: 20%
Population Membrane Permeable-Phenotype (%) [11]: 15%
Population Mitochondria Different-Phenotype (%) [11]: 21%
Population Mitotic Cells (%) [11]: 37%
Population Normal (%) [11]: 80%
Population Pyknosed Nuclei (%) [11]: 10%
Population Tubulin-Different-Phenotype (%) [11]: 90%
Total Cell Count [11]: 190
Population Apoptotic (%) [12]: 100%
Population Fragmented Nuclei (%) [12]: 24%
Population Healthy Nuclei (%) [12]: 74%
Population Hoechst High Intensity Objects (%) [12]: 7%
Population Membrane Permeable-Phenotype (%) [12]: 6%
Population Mitochondria Different-Phenotype (%) [12]: 1%
Population Mitotic Cells (%) [12]: 0%
Population Normal (%) [12]: 92%
Population Pyknosed Nuclei (%) [12]: 1%
Population Tubulin-Different-Phenotype (%) [12]: 56%
Total Cell Count [12]: 88
